High-throughput results from PubChem BioAssay.
Shown are actives, neighbours in structure and some others; about 9.3% of the full set was active somewhere.
tolC growth inh – growth inhibitors of E. coli tolC mutant, primary screen, strain BW25113 ΔtolC::kan, 384-well | OD615 | actives 2.2% (n = 65,000) | growth inhibition, % at 10 µM (by protocol) | AID 573, 2007;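 active means growth inhibition at or above a cutoff equal to the mean over every tested compound plus 3 SD, cut at about 60% in these data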;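 further: growth measured after 20 h incubation at 37 °C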
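Doses: one dose of 10 µM final / Material: E. coli BW25113 ΔtolC::kan, tolC deletion mutant strain / Buffer or medium: LB with kanamycin 50 µg/mL / Evaluation: percent growth inhibition / Detection: optical density read at 615 nm / Incubation: 37 °C, 20 h exposure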
Ecoli WT expand – growth inhibitors of wild-type E. coli, primary screen, strain BW25113, expanded library, OD600. OD600 absorbance. growth inhibition, % at 100 µM. actives 0.15% (n = 98,000). AID 710, 2007;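 active means growth inhibition above about 50% at one test dose, limit read from the data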;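 further: growth measured after 20 h incubation at 37 °C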
PostGolgi yeast – phenotypic screen on post-Golgi transport, primary screen | post-Golgi transport phenotypic cell assay | inhibition, % at 10 µM | actives 0.9% (n = 98,000) | AID 739, 2007;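 further: yeast cells grown in 1536-well plates; yeast grown about 18 h at 30C before absorbance read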
D1 allo mod – D1 CRE-luciferase signal change, two-sided – cell-based, HEK293 D1, dopamine EC30, D1 allosteric modulator project, primary screen; dopamine EC30 potentiation; actives deviate in either direction; B-score at 10 µM; actives 5.9% (n = 58,000); AID 641, 2007;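 active means luminescence count or its row- and column-corrected plate score outside the 99.7% band of the plate's sample wells, on either side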
Target sequence (P21728 whole entry, looked up): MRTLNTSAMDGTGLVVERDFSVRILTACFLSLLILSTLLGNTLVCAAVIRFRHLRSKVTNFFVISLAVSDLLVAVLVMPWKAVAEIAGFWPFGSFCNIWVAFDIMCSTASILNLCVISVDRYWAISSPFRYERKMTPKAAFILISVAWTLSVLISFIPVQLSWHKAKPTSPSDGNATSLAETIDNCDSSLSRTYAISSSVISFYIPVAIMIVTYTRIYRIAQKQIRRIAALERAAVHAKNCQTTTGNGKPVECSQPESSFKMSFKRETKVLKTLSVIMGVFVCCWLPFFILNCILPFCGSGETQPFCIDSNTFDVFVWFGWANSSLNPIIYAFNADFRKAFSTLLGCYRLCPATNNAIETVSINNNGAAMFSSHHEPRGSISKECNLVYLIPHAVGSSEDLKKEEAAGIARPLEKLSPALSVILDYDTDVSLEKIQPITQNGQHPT
hDAT+cocaine – changed hDAT dopamine uptake under cocaine IC80, either direction, primary screen, cocaine antagonist project, cell-based, LLC-PK1 hDAT, [14C]-dopamine uptake, MLSMR | Sodium-dependent dopamine transporter (Homo sapiens), Q01959 | LLC-PK1 hDAT cells, [14C]-dopamine uptake with cocaine IC80; actives deviate in either direction | B-score at 10 µM | actives 1.3% (n = 110,000) | AID 449768, 2010;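 active means Z score or B-score, a plate-position-corrected score, falls beyond the plate's 99.7% confidence bounds, in either direction; inactive means both scores lie inside the 99.7% bounds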;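 further: scored against the spread of the other compound wells on the same plate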
PostGolgi ctrl – growth inhibition of yeast control strain, primary screen, counter-screen for post-Golgi transport modulator project; actives 5% (n = 98,000); inhibition, % at 10 µM; efflux-deficient yeast background strain, growth absorbance A615, 16 h
D1 mod confirm – D1 receptor positive allosteric modulators, retest, confirmation, cell-based, HEK293 D1, CRE-luciferase, duplicate; shares compounds with D1 allo mod; dopamine EC30 potentiation; active compounds read high; luminescence at 10 µM; actives 88% (n = 2,200); AID 642, 2007;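 active means luminescence in either of two replicates above the same-plate mean plus 3 SD of the low-dose dopamine control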
D1 ag no DA – D1 receptor agonism without dopamine, confirmation, mechanism study for D1 allosteric modulator project, cell-based, HEK293 D1, CRE-luciferase, secondary assay 1; shares compounds with D1 allo mod; luminescence at 10 µM; luminescence, no dopamine; active compounds read high; actives 0.8% (n = 1,900); in the data active means luminescence above about 3900
Isoprot counter – isoproterenol response counter-screen activity for D1 modulators; shares compounds with D1 allo mod; HEK293 D1 CRE-luciferase, isoproterenol EC30 counter-screen; calls only at 10 µM; actives 63% (n = 2,200); AID 647;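 active means luminescence in either replicate above plate mean of wells with a partly effective reference agonist dose plus 3 SD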;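 further: isoproterenol raises cAMP through native beta-adrenoceptor Gs so signal bypasses D1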
* hit, by the source's call; i = inactive; x = not tested or not shown; + = active, no number. Unless noted, no stated cut-off is given here; in the data, active means inhibition above about 30%; inactive means the rest.

SMILES	tolC growth inh	Ecoli WT expand	PostGolgi yeast	D1 allo mod	hDAT+cocaine	PostGolgi ctrl	D1 mod confirm	D1 ag no DA	Isoprot counter
OC(COCc1cccs1)CN1CCN(c2ccccn2)CC1 (stereo not drawn)	-13	10	-4	x	-0.9	0	x	x	x
CC1CCN(S(=O)(=O)c2ccc3c(c2)CCN3C(=O)CCC(=O)O)CC1	-10	-4	2	-0.26	-0.3	3	x	x	x
CC(=O)Nc1ccccc1Nc1nc(NCCO)nc(N2CCCC2)n1	x	x	x	x	-0.016	x	x	x	x
Cn1c(N)cc(=O)n(Cc2ccccc2)c1=O	x	x	x	x	-1.1	x	x	x	x
CCOc1cc(-c2c(C)c(CC)nc(N)c2C#N)ccc1O	9	7	-5	1.9*	0.61	10	10600*	1960	+
Clc1ccccc1-c1nnc2sc(-c3ccc(Br)o3)nn12	-2	-7	6	2.3*	2	9	8388*	1560	i
CCn1c(CSc2nnc(C)n2-c2ccccc2)nc2cc(S(=O)(=O)N(C)C)ccc21	-8	-2	8	1.8*	-0.65	-6	5780	1620	i
Cc1cccc(C)c1OCCCCc1c(C)n[nH]c1C	49	5	-3	-0.55	0.91	20	x	x	x
O=c1o[nH]c(-c2ccccc2)c1C1=NCCCCC1	-12	-4	3	9*	-1.3	11	6360	1616	i
CC(=O)c1sc2nc(-c3cccs3)cc(C(F)(F)F)c2c1N	-30	-7	3	5.9*	-0.49	5	12244*	1624	+
CSc1ncccc1C(=O)OCn1nnc2ccccc2c1=O	-2	-2	-6	3.3*	-0.0082	6	9044*	1656	+
CCOC(=O)c1c(C)nc2cc(C)ccn12	0	-2	1	1.1	0.16	5	x	x	x
O=C(Nc1ccc(Cl)c(Cl)c1)Oc1ccc(NC(=O)c2ccco2)cc1	x	25	-8	x	0.06	15	x	x	x
C=CCN=C(NC#N)SCc1ccccc1Cl	5	4	1	7.4*	-0.58	-6	8148*	x	i
COc1ccc(C2=Nn3c(nnc3-c3ccc(OC)cc3)SC2)cc1	27	-1	29	8.1*	0.62	42*	16788*	2416	+
Cn1nnc2cc(C(=O)NC3CCCCC3)ccc21	-14	4	-3	0.026	0.95	3	x	x	x
COc1ccc(-c2cc(-c3c(O)c(OC)c4occc4c3OC)[nH]n2)cc1OC	43	6	2	-0.18	-0.9	15	x	x	x
OC[C@H]1O[C@@H](n2cnc3c(NC4CCCC4)ncnc32)[C@H](O)[C@@H]1O	-7	x	x	5.5*	0.68	x	7504*	2116	+
CC(C)Oc1ccc2c3c(c(=O)oc2c1)CCC3	4	-1	-5	5.8*	-1	6	11556*	1968	+
Cn1c(=O)c2c(-c3ccccc3)n(N3CCOCC3)cc2n(C)c1=O	-5	-3	-3	3.3*	0.88	-4	6320*	1616	i
COc1ccc(C(=O)NCCSCc2ccccc2C)cc1	x	11	-2	x	1.8	19	x	x	x
COc1ccc(COC(=O)NNC(=O)c2ccccc2Cl)cc1	x	4	13	x	0.024	6	x	x	x
Cc1ccc(C)n1-n1cnc2scc(-c3cccs3)c2c1=O	11	-5	-7	17*	1	-6	24272*	1704	+
C=CCn1c(C(C)NC(=O)COC)nc2ccccc21 (stereo not drawn)	3	-3	-5	5.4*	2.3	14	5084	1624	i
CCOC(=O)N1CCN(C(=S)Nc2cc(OC)c(OC)cc2C(=O)OC)CC1	x	-1	-5	x	-0.48	5	x	x	x
SMILES	tolC growth inh	Ecoli WT expand	PostGolgi yeast	D1 allo mod	hDAT+cocaine	PostGolgi ctrl	D1 mod confirm	D1 ag no DA	Isoprot counter
CCN(CC(=O)Nc1ccc2c(c1)OCCO2)c1nc(-c2cccnc2)nc2ccccc12	3	-11	0	3.6*	2.2	-5	7472*	1256	+
COC(=O)c1ccc(C(=O)OC)c(NC(=O)c2cc3ccccc3o2)c1	1	x	x	-0.18	x	x	x	x	x
O=C(Nc1ccc(F)c(F)c1)c1ccc2c(c1)OCO2	2	7	-5	-1.7	-0.031	-2	x	x	x
O=C1OCC(CO)(CO)N=C1NNc1ccccc1Cl	x	8	2	x	-0.31	8	x	x	x
COc1ccc(Br)cc1C(=O)Nc1cccc(C)c1	x	-4	-3	x	-0.066	8	x	x	x
O=C(COc1ccccc1)Nc1ccccc1N1CCCCC1	92*	6	14	3.4*	0.31	11	5352	x	i
COC(=O)c1ccccc1NC(=O)CN1CCC(n2nnc3cc(F)ccc32)CC1	-14	-7	9	x	-0.12	17	x	x	x
COc1ccc(-n2nnnc2SCC(=O)Nc2cccc(C)n2)cc1OC	8	-5	-2	3.1	0.02	11	x	x	x
FC(F)Sc1nnc(-c2cccs2)n1-c1ccccc1	3	6	-7	6.9*	-0.29	8	13848*	1504	+
CCN(CC)C(=O)c1sc(NC(=O)Cc2cccs2)c(C#N)c1C	10	-1	17	6.9*	1.1	8	11496*	1544	i
COc1ccc(C(=O)CSc2ncn[nH]2)cc1OC	-17	1	1	18*	0.6	24	17148*	1644	+
COC(=O)c1sc(NC(=O)CSc2nc3cccnc3n2C2CCCCC2)nc1C	50	3	11	9.5*	-1.1	27	10416*	1456	+
COc1ccc(-c2c(C3=CCCCC3)oc3ccc(-c4ccc5c(c4)OCO5)cc23)cn1	x	x	x	x	0.35	x	x	x	x
COc1ccc(C(C(=O)NC2CCCC2)N(Cc2ccc(C)cc2)C(=O)c2ccn[nH]2)cc1OC (stereo not drawn)	x	4	3	x	0.69	-4	x	x	x
CS(=O)(=O)c1sc2nc(-c3cccs3)cc(-c3ccccc3)c2c1N	17	-6	0	5.1*	0.15	6	15760*	1468	i
